This is an account of results in ChEMBL document CHEMBL1154801, “Novel phosphoramidates with porphine and nitrogenous drug: one-pot synthesis and orientation to cancer cells” (Eur J Med Chem, 2010).

In series [1] the test system is Bel-7402. The series can be described thus: Cytotoxicity against human Bel7402 cells after 48 hrs in the dark by MTT assay. The format is functional, cell-based. To be noted: Bel-7402, 48 h. Put shortly:
(§1)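 Cells seeded at 5000 per well and left to attach overnight. Compounds were taken from 50 mM DMSO stocks and diluted to final concentrations of 2.5–100 μM. Cells were exposed for 48 h in the dark, then given MTT (5 mg/mL in PBS) for 3 h. Formazan was dissolved in DMSO and absorbance read at 570 nm. The 50% cell-death concentration (IC50) was determined.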

Series [2] can be described thus: Cytotoxicity against human L02 cells after 48 hrs in the dark by MTT assay. To be noted: l02, 48 h. The format is cell-based. In a few lines: as §1

In the case of `CC1=C(CCC(=O)O)c2cc3[nH]c(cc4nc(cc5[nH]c(cc1n2)c(C)c5C(C)O)C(C)=C4C(C)O)c(C)c3CCC(=O)O` (stereo not drawn), the midpoint of inhibition in series [1], the IC50, lay at 8.93 µM.
On to `Cc1ccc(-c2c3nc(c(-c4ccc(C)cc4)c4ccc([nH]4)c(-c4ccc(OP(=O)(NCCCl)NCCCl)cc4)c4nc(c(-c5ccc(C)cc5)c5ccc2[nH]5)C=C4)C=C3)cc1`, for which 11.4 µM corresponded to half-maximal inhibition in series [1] (IC50). Further, the Activity entry in series [2] is on record as “Non-toxic”.
On the same counts, the results for `COc1ccc(-c2c3nc(c(-c4ccc(OC)cc4)c4ccc([nH]4)c(-c4ccc(OP(=O)(NCCCl)NCCCl)cc4)c4nc(c(-c5ccc(OC)cc5)c5ccc2[nH]5)C=C4)C=C3)cc1` are 17.3 µM and “Non-toxic”.
For `O=P(NCCCl)(NCCCl)Oc1ccc(-c2c3nc(c(-c4ccc(Cl)cc4)c4ccc([nH]4)c(-c4ccc(Cl)cc4)c4nc(c(-c5ccc(Cl)cc5)c5ccc2[nH]5)C=C4)C=C3)cc1`, in that order: 20.3 µM and “Non-toxic”.
On the same counts, the results for `O=Cc1ccc(OP(=O)(NCCCl)NCCCl)cc1` are more than 150 µM and “Toxic”.
In the case of `O=P(NCCCl)(NCCCl)Oc1ccc(-c2c3nc(c(-c4ccccc4)c4ccc([nH]4)c(-c4ccccc4)c4nc(c(-c5ccccc5)c5ccc2[nH]5)C=C4)C=C3)cc1`, it took 14.4 µM to reach half-maximal inhibition in series [1] (IC50). Also, the Activity entry in series [2] was “Non-toxic”.
On the same counts, the results for `O=P(NCCCl)(NCCCl)Oc1ccc(-c2c3nc(c(-c4ccc(Br)cc4)c4ccc([nH]4)c(-c4ccc(Br)cc4)c4nc(c(-c5ccc(Br)cc5)c5ccc2[nH]5)C=C4)C=C3)cc1` are 8.41 µM and “Non-toxic”.
